Series [1] can be described thus: Antiinflammatory activity in […] BV2 cells assessed as inhibition of LPS-induced nitric oxide production at 80 uM by Griess assay. The format is functional. The note with it: Mus musculus, BV-2. (The Griess reaction detects nitrite, a stable product of nitric oxide.)
Series [2] can be described thus: Antiinflammatory activity in […] BV2 cells assessed as inhibition of LPS-induced nitric oxide production by Griess assay. Format: functional, cell-based. The following applies: BV-2. An outline of the steps:
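BV-2 microglial cells were stimulated with lipopolysaccharide, and NO production was measured by the Griess assay. Inhibition is reported as IC50 values in μM.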

A short description of series [3]: Cytotoxicity against […] LPS-treated BV2 cells assessed as cell viability up to 80 uM after 24 hrs by MTT assay. The format is cell-based. The following applies: bv-2, 24 h.

One may read the inhibition as how much of the control response was suppressed. For orientation: IC50 means the concentration that inhibits the measured activity by half.

Take `CC(=O)O[C@@H]1[C@H](O)[C@@H](C)[C@](O)(CCc2ccoc2)[C@@]2(C)CCCC(C)(C)[C@H]12`: in series [1], the inhibition at 80 µM is less than 50%.

Regarding `CC(=O)O[C@@H]1[C@H](OC(C)=O)[C@@H](C)[C@](O)(CCc2ccoc2)[C@@]2(C)CCCC(C)(C)[C@H]12`, the inhibition at 80 µM in series [1] is less than 50%.

Consider `CC(=O)O[C@@H]1[C@H](O)[C@@H](C)[C@]2(CC[C@]3(CO[C@@H](O)C3)O2)[C@@]2(C)CCCC(C)(C)[C@H]12`, for which the inhibition at 80 µM in series [1] was less than 50%.

`CC(=O)O[C@@H]1[C@H](O)[C@@H](C)[C@]2(CC[C@]3(CO[C@H](O)C3)O2)[C@@]2(C)CCCC(C)(C)[C@H]12`: the inhibition at 80 µM in series [1] was less than 50%.

For the molecule `CC(=O)O[C@@H]1[C@H](O)[C@@H](C)[C@]2(CC[C@@]3(CO[C@H](O)C3)O2)[C@@]2(C)CCCC(C)(C)[C@H]12`, the inhibition at 80 µM in series [1] was less than 50%.

Take `CC(=O)O[C@@H]1[C@H](O)[C@@H](C)[C@]2(CC[C@@]3(CO[C@@H](O)C3)O2)[C@@]2(C)CCCC(C)(C)[C@H]12`: the inhibition at 80 µM in series [1] is less than 50%.

Regarding `COC1C=C(CC[C@@]2(O)[C@H](C)[C@@H](O)[C@@H](OC(C)=O)[C@H]3C(C)(C)CCC[C@@]32C)C(=O)O1` (stereo not given in full), the IC50 in series [2] came out at 16.2 µM. Further, in series [3], the Activity result was “Non-toxic”.

For `CCC(=O)C(OC(C)=O)[C@H]1C(C)(C)CCC[C@]1(C)C(=O)CCc1ccoc1` (stereo not given in full), the inhibition at 80 µM in series [1] was less than 50%.

Turning to `CCC(=O)C(OC(C)=O)[C@H]1C(C)(C)CCC[C@]1(C)C(=O)CCC1=CCOC1=O` (stereo not given in full), the IC50 in series [2] was 34.9 µM. Moreover, in series [3], the Activity result is reported as “Non-toxic”.

Take `CC1(C)CCC[C@@]2(C)C1=CC(=O)[C@](C)(O)[C@]2(O)CCc1ccoc1`: the inhibition at 80 µM in series [1] is less than 50%.

Take `CC(=O)O[C@H]1[C@@H](O)[C@H]2C(C)(C)CCC[C@]2(C)[C@@](O)(CCc2ccoc2)[C@@H]1C`: the inhibition at 80 µM in series [1] is less than 50%.

In the case of `C[C@@H]1[C@@H](O)[C@@H](O)[C@H]2C(C)(C)CCC[C@]2(C)[C@@]1(O)CCc1ccoc1`, the inhibition at 80 µM in series [1] was less than 50%.

In the case of `C[C@@H]1C(=O)C=C2C(C)(C)CCC[C@]2(C)[C@@]1(O)CCc1ccoc1`, in series [2], the IC50 was found to be 14.9 µM. In addition, in series [3], the Activity result is given as “Non-toxic”.

On to `C[C@@H]1[C@@H](O)C(=O)[C@H]2C(C)(C)CCC[C@]2(C)[C@@]1(O)CCc1ccoc1`, for which the inhibition at 80 µM in series [1] is less than 50%.

As to `CC1=C(CCc2ccoc2)[C@@]2(C)CCCC(C)(C)C2=CC1=O`, in series [2], the IC50 was determined as 34 µM. Also, the Activity entry in series [3] is “Non-toxic”.

Consider `O=c1c(O)c(-c2ccc(O)c(O)c2)oc2cc(O)cc(O)c12` [QUERCETIN], for which, in series [2], the IC50 worked out at 10 µM.
